Structures are written as SMILES. Some results are limits rather than exact numbers.

For one assay, the target named is T1, Dihydrofolate reductase (Mus musculus, UniProt P00375).
T1 sequence (P00375 whole entry): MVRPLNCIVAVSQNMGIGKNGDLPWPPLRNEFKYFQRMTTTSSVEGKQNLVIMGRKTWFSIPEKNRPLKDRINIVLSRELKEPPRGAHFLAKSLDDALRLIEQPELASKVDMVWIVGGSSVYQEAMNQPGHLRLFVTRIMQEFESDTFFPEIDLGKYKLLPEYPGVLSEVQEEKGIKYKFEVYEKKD
The experiment in a line: Inhibitory activity against dihydrofolate reductase (DHFR) of L-1210 cells. It counts as cell-based.

A further assay deals with L1210. The experiment in a line: Inhibition of cell growth of murine L-1210 cells. The settings on record: Mus musculus. It counts as functional, cell-based.
Assay [1] has as its system HL-60. The experiment in a line: Compound was evaluated for inhibition of human HL-60 cell growth at 1 (uM) at 24 hr. It is filed as functional. The gist of the method:
(§1)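 HL-60 cells exposed to compound for up to 72 h. Viable cells counted by trypan blue exclusion, with percent growth inhibition read at 1 μM after 24, 48 or 72 h.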

Assay [2] relates to HL-60. The experiment in a line: Compound was evaluated for inhibition of human HL-60 cell growth at 1 (uM) at 48 hr. It is filed as functional. The gist of the method: as §1
Assay [3] deals with HL-60. The experiment in a line: Compound was evaluated for inhibition of human HL-60 cell growth at 1 (uM) at 72 hr. It counts as functional. The gist of the method:
as §1

The test system of assay [4] is HL-60. The experiment in a line: Inhibition of [6-3H]-dUrd incorporation into DNA in HL-60 cells. It is filed as functional. The settings on record: Homo sapiens, read-out: ED50 (the source's name). The gist of the method: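 HL-60 cells preincubated with compound for 40 min, then given [6-3H]dUrd (0.05 μM, 1 μCi/mL) for 30 min at 37 °C, and label incorporated into DNA measured. Five compound concentrations were used, with ED50 from the median-effect equation and plot. For shallow curves, values were given as < or <<.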

In assay [5] the test system is HL-60. The experiment in a line: Median-effective concentration for inhibition of human HL-60 cell growth at 24 h. It is filed as functional. The settings on record: HL-60, 24 h, read-out: ED50 (the source's name). The gist of the method: (§2)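 HL-60 cells exposed to five concentrations of each compound for up to 72 h, with viable cells counted by trypan blue exclusion. ED50 at 24, 48 or 72 h derived by median-effect equation and plot. Where dose-effect curves were shallow, values were assigned with < or << marks.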

The subject of assay [6] is HL-60. The experiment in a line: Median-effective concentration for inhibition of human HL-60 cell growth at 48 h. It counts as functional. The following applies: HL-60, 48 h, read-out: ED50 (the source's name). The gist of the method:
as §2

The test system of assay [7] is HL-60. The experiment in a line: Median-effective concentration for inhibition of human HL-60 cell growth at 72 h. It counts as functional. The settings on record: HL-60, 72 h, read-out: ED50 (the source's name). The gist of the method: as §2

The compound `Cc1nc2nc(N)nc(N)c2c(-c2ccccc2)c1CNc1ccc(C(=O)NC(CCC(=O)O)C(=O)O)cc1` (stereo unspecified) yielded an inhibition constant Ki on Dihydrofolate reductase of more than 4 pM. The compound also displayed a concentration for half-maximal inhibition (IC50) with L1210 of 18.9 µM.
Turning to `Nc1nc(N)c2cc(CNc3ccc(C(=O)NC(CCC(=O)O)C(=O)O)cc3)c(-c3ccccc3)nc2n1` (stereo unspecified), the Ki on Dihydrofolate reductase was more than 4 pM. In the assay with L1210, this compound returned a half-inhibitory concentration (IC50) of 16.9 µM.
`Cc1c(CNc2ccc(C(=O)NC(CCC(=O)O)C(=O)O)cc2)c(-c2ccccc2)nc2nc(N)nc(N)c12` (stereo unspecified) had a Ki on Dihydrofolate reductase of more than 4 pM. In addition, the midpoint of inhibition in the assay with L1210, the IC50, lay at 18.9 µM.
As to `Nc1nc(N)c2cc(CNc3ccc(C(=O)NC(CCC(=O)O)C(=O)O)cc3)cnc2n1` (stereo unspecified), the IC50 with L1210 came to 0.02 µM.
For `Cc1nc2nc(N)nc(N)c2c(C)c1CNc1ccc(C(=O)NC(CCC(=O)O)C(=O)O)cc1` (stereo unspecified), the Inhibition came out at 10.3% in the assay on HL-60 [1], 19.8% in the assay with HL-60 [2] and 50.8% in the assay on HL-60 [3]. Moreover, the EC50 was 568 µM in the assay on HL-60 [4], 42 µM in the assay on HL-60 [5], 8.2 µM in the assay on HL-60 [6] and 0.59 µM with HL-60 [7]. This compound registered a Ki on Dihydrofolate reductase of 2.01 pM. In the assay with L1210, this compound registered an IC50 of 0.125 µM.
For `Cc1c(CNc2ccc(C(=O)NC(CCC(=O)O)C(=O)O)cc2)cnc2nc(N)nc(N)c12` (stereo unspecified), the Inhibition amounted to 25.2% in the assay with HL-60 [1], 61.1% in the assay on HL-60 [2] and 92.2% with HL-60 [3]. Moreover, the EC50 in the assay with HL-60 [4] was less than 4 µM; in the assay on HL-60 [5], 2290 µM; with HL-60 [6] it was 0.15 µM; in the assay with HL-60 [7], less than 0.001 µM. Also, 0.00011 µM corresponded to half-maximal inhibition with L1210 (IC50).
Take `Cc1nc2nc(N)nc(N)c2cc1CNc1ccc(C(=O)NC(CCC(=O)O)C(=O)O)cc1` (stereo unspecified): the Inhibition with HL-60 [1] was 4.7%; with HL-60 [2], 32.5%; in the assay on HL-60 [3], 77.6%. Further, the EC50 amounted to 123 µM with HL-60 [4], 144 µM in the assay with HL-60 [5], 2 µM in the assay on HL-60 [6] and 0.011 µM in the assay on HL-60 [7]. The same compound gave an inhibition constant (Ki) on Dihydrofolate reductase of more than 4 pM. Moreover, in the assay on L1210, the IC50 turned out to be 0.08 µM.
`CN(Cc1cnc2nc(N)nc(N)c2n1)c1ccc(C(=O)N[C@@H](CCC(=O)O)C(=O)O)cc1` [METHOTREXATE]: the figures for the Inhibition in the assay with HL-60 [1], with HL-60 [2] and with HL-60 [3] were 34.2%, 64% and 87.7%, respectively. Besides, the EC50 in the assay on HL-60 [4] was 0.1 µM; in the assay with HL-60 [5], 609 µM; in the assay on HL-60 [6], less than 0.05 µM; in the assay with HL-60 [7], less than 0.05 µM. This compound also returned an IC50 in the assay on L1210 of 0.0045 µM.
